Reference: ChEMBL document CHEMBL2311339, “Identification of GZD824 as an orally bioavailable inhibitor that targets phosphorylated and nonphosphorylated breakpoint cluster region-Abelson (Bcr-Abl) kinase and overcomes clinically acquired mutation-induced resistance against imatinib” (J Med Chem, 2013)
The source made the active and inactive calls. The rule behind the calls is not given here.

How the values were obtained:
[1] = Plasma concentration in rat after 24 hrs; format: ADME
Procedure, shortened: (§1)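 Bismesylate salt given to rats as a single iv dose of 5 mg/kg or a single oral dose of 25 mg/kg. Plasma drug levels were followed over time to derive the PK parameters. The 12 h and 24 h plasma levels come from the oral 25 mg/kg dose.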

BaF3 [2] = assay: Antitumor activity against mouse BA/F3 cells expressing BCR-ABL F317L mutant allografted in po dosed SCID mouse assessed as reduction of hepatosplenomegaly administered qd for 14 days; format: functional, organism-based
[3] = Cytotoxicity against mouse BA/F3 cells expressing BCR-ABL M351T mutant assessed as growth inhibition after 72 hrs by CCK-8 assay; settings: BaF3, 72 h
BaF3 [4] = assay: Antitumor activity against mouse BA/F3 cells expressing wild type BCR-ABL allografted in SCID mouse assessed as inhibition of tumor growth at 1 mg/kg/day, po qd for 14 days; format: functional, organism-based
Procedure, shortened: (§2)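 Ba/F3 cells stably expressing Bcr-Abl (wild type or mutant) were grown in RPMI 1640 with 10% FBS and no IL-3, then suspended in saline (2.5 × 10^7 cells/mL) and given as 0.2 mL s.c. in the right flank. Groups were randomised at 100−200 mm3. Once-daily oral gavage for 14 days in DMSO/Cremophor/ethanol/saline vehicle; reference imatinib 50 or 100 mg/kg/day. Volume L × W²/2 every 2 days; n = 10; t test versus vehicle.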

[5] = Antitumor activity against mouse BA/F3 cells expressing BCR-ABL T315I mutant allografted in SCID mouse assessed as increase in median survival at 20 mg/kg/day, po qd for 10 days; format: functional, BaF3
Procedure, shortened: (§3)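 Ba/F3 Bcr-Abl T315I cells stably carrying firefly luciferase, in saline, were injected i.v. into SCID nude mice (2 × 10^6 cells/0.1 mL). Imaging began 5−7 days later: i.p. D-luciferin, halothane anaesthesia, images after 5 min. Mice were randomised by signal and dosed by oral gavage once daily for 10 days (5, 10, 20 mg/kg/day; imatinib 100 mg/kg; vehicle). Luminescence was quantified; survival by Kaplan−Meier with log-rank test.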

[6] = Half life in rat liver microsomes at 1 uM; format: ADME, Microsome
BaF3 [7] = assay: Antitumor activity against mouse BA/F3 cells expressing BCR-ABL T315I mutant allografted in po dosed SCID mouse assessed as inhibition of tumor growth administered qd for 14 days; format: functional, organism-based; procedure, shortened: as §2
K562 [8] = assay: Cytotoxicity against imatinib-resistant human K562 cells expressing BCR-ABL Q252H mutant assessed as growth inhibition after 72 hrs by CCK-8 assay; format: functional, cell-based; settings: K562, 72 h
Procedure, shortened: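 The K562 subline was made imatinib-resistant by 3 months of exposure to imatinib from 0.1 to 5 μM, followed by clonal selection and sequencing to confirm Q252H. Cells were seeded at about 3000 cells/well, treated 24 h later for 72 h, then given CCK-8 for 3 h. Read-out was OD450 − OD650 normalized to vehicle; IC50 is the mean of three experiments.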

K562 [9] = assay: Antitumor activity against human K562 cells xenografted in mouse assessed as decrease in tumor recurrence at 2 mg/kg, po qd for 20 days; format: functional, organism-based; parameters: dose 2 mg/kg
[10] = molecular target: Tyrosine-protein kinase ABL1 (Homo sapiens, UniProt P00519, Y253F); assay: Inhibition of human recombinant ABL1 Y253F mutant expressed in insect cells after 30 mins by FRET assay; format: cell-based
Mus musculus = assay: Toxicity in human K562 cells xenografted mouse assessed as mortality; format: organism-based; settings: in vivo
Procedure, shortened: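 K562 cells suspended in normal saline (2.5 × 10^7 cells/mL), 0.2 mL injected subcutaneously into the right flank. Mice were randomised once mean tumour volume reached 100−200 mm3. Oral gavage once daily for 14 days, in 1% DMSO/22.5% Cremophor/7.5% ethanol/69% saline. Tumour volume (L × W²/2) and body weight taken every 2 days; recurrence followed 20 days after dosing stopped. n = 10/group; unpaired t test versus vehicle.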

[11] = Mean residence time in rat at 25 mg/kg, po; format: ADME, organism-based; parameters: dose 25 mg/kg, route oral; settings: in vivo; procedure, shortened: as §1
BaF3 [12] = assay: Antitumor activity against mouse BA/F3 cells expressing wild type BCR-ABL allografted in SCID mouse assessed as inhibition of tumor growth at 50 to 100 mg/kg/day, po qd for 14 days; format: functional, organism-based; procedure, shortened: as §2
[13] = AUC (0 to t) in rat at 5 mg/kg, iv; format: ADME, organism-based; parameters: dose 5 mg/kg, route intravenous; settings: plasma; procedure, shortened: as §1
BaF3 [14] = assay: Antitumor activity against mouse BA/F3 cells expressing BCR-ABL T315I mutant allografted in SCID mouse assessed as induction of tumor regression at 20 mg/kg/day, po qd for 14 days; format: functional, organism-based; procedure, shortened: as §2
[15] = Cytotoxicity against mouse BA/F3 cells expressing BCR-ABL F317L mutant assessed as growth inhibition after 72 hrs by CCK-8 assay; settings: BaF3, 72 h
[16] = Antitumor activity against mouse BA/F3 cells expressing BCR-ABL T315I mutant allografted in SCID mouse assessed as increase in median survival at 10 mg/kg/day, po qd for 10 days; format: functional, BaF3; procedure, shortened: as §3
[17] = molecular target: Epithelial discoidin domain-containing receptor 1 (Homo sapiens) (UniProt Q08345); assay: Binding affinity to DDR1 (unknown origin) at 10 nM after 2 hrs by FRET assay
[18] = molecular target: Platelet-derived growth factor receptor beta (Homo sapiens) (UniProt P09619); assay: Binding affinity to PDGFRbeta (unknown origin) at 10 nM after 2 hrs by FRET assay
Cytochrome P450 2C9 = Cytochrome P450 2C9 (Homo sapiens, UniProt P11712); assay: Inhibition of human recombinant CYP2C9 after 30 mins; format: ADME
K562 [19] = assay: Antitumor activity against human K562 cells xenografted in mouse assessed as inhibition of tumor growth at 1 mg/kg, po qd for 14 days; format: functional; settings: K562, 336 h, read-out: TGI
Procedure, shortened: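 K562 cells in normal saline (2.5 × 10^7 cells/mL, 0.2 mL) injected subcutaneously into right flank; mice randomized when mean tumor volume reached 100−200 mm3. Dosing once daily by oral gavage for 14 consecutive days in 1% DMSO, 22.5% Cremophor, 7.5% ethanol, 69% saline. Tumor volume (L × W2/2) and body weight every 2 days; n = 10/group; unpaired Student's t test vs vehicle.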

[20] = Antitumor activity against mouse BA/F3 cells expressing BCR-ABL T315I mutant allografted in SCID mouse assessed as increase in median survival at 5 mg/kg/day, po qd for 10 days; format: functional, BaF3; procedure, shortened: as §3
K562 [21] = assay: Antitumor activity against human K562 cells xenografted in mouse assessed as reduction in tumor size at 2 to 10 mg/kg, po qd for 2 days; format: functional, organism-based
BaF3 [22] = assay: Antitumor activity against mouse BA/F3 cells expressing BCR-ABL T315I mutant allografted in SCID mouse assessed as increased survival at 1 to 20 mg/kg/day, po qd for 10 days; format: functional, organism-based
[23] = molecular target: Mast/stem cell growth factor receptor Kit (Homo sapiens) (UniProt P10721); assay: Binding affinity to KIT (unknown origin) at 10 nM after 2 hrs by FRET assay
[24] = AUC (0 to t) in rat at 25 mg/kg, po; format: ADME, organism-based; parameters: dose 25 mg/kg, route oral; settings: plasma; procedure, shortened: as §1
[25] = molecular target: Tyrosine-protein kinase ABL1 (Homo sapiens, UniProt P00519, Q252H); format: cell-based
cells = settings: Mus musculus, BaF3, 72 h

Mast/stem cell growth factor receptor Kit (Homo sapiens), sequence (P10721 whole entry): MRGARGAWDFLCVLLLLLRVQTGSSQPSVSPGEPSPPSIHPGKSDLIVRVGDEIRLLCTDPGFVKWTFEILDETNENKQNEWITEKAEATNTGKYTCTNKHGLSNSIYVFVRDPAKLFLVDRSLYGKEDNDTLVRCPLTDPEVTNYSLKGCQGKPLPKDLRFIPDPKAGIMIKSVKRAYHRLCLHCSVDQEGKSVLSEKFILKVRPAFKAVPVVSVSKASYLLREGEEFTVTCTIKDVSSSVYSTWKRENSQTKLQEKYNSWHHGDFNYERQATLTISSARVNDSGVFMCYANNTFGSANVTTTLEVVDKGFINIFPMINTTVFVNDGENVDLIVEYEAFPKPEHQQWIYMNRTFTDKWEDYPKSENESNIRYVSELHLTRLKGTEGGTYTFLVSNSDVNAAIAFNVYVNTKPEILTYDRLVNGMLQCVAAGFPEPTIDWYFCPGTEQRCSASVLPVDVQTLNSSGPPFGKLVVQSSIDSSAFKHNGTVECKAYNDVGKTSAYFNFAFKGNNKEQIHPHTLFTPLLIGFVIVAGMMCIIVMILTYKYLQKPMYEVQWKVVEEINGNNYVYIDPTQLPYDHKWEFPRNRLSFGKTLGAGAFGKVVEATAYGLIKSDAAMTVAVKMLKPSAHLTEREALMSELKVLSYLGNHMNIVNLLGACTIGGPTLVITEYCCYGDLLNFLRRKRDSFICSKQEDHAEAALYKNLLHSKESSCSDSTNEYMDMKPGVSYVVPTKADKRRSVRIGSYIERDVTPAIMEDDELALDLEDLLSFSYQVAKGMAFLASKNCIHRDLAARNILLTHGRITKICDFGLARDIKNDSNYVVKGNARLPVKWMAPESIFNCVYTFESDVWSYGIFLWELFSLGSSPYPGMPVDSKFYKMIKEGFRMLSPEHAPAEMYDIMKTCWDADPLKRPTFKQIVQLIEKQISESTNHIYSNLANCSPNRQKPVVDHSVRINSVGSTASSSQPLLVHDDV
Epithelial discoidin domain-containing receptor 1 (Homo sapiens), sequence (Q08345 whole entry, the tested form may be a part): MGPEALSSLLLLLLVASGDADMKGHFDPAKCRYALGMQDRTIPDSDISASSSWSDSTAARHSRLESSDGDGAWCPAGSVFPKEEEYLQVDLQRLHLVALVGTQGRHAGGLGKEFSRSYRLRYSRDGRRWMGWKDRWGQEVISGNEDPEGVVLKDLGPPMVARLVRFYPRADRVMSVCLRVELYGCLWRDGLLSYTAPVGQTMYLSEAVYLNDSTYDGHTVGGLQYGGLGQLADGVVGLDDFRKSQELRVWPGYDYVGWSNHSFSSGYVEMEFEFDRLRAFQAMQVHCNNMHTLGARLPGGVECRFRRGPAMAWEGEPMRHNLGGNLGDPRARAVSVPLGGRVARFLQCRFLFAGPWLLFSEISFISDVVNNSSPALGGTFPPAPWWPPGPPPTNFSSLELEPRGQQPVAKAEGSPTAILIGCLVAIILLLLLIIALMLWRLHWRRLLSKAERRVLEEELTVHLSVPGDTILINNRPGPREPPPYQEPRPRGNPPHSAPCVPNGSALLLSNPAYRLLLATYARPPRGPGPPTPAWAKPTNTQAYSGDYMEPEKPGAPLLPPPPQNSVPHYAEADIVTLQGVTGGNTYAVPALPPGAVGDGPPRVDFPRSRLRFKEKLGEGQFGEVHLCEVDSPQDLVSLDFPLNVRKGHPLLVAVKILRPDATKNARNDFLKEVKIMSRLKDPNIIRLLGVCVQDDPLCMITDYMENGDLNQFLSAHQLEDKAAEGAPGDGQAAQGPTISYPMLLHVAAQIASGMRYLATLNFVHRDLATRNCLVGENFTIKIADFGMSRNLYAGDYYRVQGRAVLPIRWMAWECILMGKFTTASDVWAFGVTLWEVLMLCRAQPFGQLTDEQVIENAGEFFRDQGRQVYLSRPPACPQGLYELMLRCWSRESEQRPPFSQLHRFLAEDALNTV
Cytochrome P450 2C9, sequence (P11712 whole entry): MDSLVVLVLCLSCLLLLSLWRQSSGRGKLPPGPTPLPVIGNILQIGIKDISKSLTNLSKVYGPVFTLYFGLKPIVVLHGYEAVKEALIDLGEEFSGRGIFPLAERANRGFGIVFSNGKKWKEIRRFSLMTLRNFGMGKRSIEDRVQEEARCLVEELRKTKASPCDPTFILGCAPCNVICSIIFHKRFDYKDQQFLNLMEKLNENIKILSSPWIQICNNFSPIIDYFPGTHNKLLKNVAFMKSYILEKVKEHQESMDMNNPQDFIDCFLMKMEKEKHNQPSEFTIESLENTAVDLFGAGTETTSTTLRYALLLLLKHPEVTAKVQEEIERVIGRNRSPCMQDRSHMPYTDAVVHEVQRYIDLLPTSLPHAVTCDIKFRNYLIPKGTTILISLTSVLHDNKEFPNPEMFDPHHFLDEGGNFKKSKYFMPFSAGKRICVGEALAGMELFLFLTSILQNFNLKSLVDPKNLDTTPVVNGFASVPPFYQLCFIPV
Platelet-derived growth factor receptor beta (Homo sapiens), sequence (P09619 whole entry): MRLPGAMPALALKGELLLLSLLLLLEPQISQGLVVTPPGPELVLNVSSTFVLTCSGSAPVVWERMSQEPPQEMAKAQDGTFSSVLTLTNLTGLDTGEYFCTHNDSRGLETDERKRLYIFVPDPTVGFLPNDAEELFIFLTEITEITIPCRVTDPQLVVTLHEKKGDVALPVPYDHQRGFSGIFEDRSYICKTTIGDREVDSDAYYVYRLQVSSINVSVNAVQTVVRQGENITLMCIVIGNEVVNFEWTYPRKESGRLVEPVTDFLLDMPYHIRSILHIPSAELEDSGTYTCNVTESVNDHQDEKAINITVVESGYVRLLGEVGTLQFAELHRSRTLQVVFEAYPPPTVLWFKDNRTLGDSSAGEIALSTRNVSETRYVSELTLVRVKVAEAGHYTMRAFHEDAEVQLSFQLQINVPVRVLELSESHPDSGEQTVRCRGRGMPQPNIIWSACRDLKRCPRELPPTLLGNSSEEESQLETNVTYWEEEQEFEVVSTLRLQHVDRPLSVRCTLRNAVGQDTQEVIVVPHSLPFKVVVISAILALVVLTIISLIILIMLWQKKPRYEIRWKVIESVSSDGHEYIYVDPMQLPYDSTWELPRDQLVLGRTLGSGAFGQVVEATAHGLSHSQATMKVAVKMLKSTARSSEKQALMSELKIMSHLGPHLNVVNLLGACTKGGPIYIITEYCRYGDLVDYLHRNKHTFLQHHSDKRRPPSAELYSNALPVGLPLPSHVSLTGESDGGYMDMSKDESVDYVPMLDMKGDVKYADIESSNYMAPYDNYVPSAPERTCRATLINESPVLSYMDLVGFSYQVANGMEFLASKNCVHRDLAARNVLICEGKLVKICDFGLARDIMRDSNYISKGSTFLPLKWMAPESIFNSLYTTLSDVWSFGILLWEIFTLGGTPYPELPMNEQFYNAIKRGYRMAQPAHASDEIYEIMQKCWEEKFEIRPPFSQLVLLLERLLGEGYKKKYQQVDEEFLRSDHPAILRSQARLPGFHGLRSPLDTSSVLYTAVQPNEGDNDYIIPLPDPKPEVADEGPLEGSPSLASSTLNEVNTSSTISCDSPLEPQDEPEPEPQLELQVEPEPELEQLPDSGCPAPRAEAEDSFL

**Q.** For Cc1ccc(C(=O)Nc2ccc(CN3CCN(C)CC3)c(C(F)(F)F)c2)cc1C#Cc1cnc2[nH]ncc2c1 [OLVEREMBATINIB], which concentration at 24 h [1] is on record?
**A.** 169 nM

**Q.** What about the Activity (BaF3 [2]) of the same compound?
**A.** Active

**Q.** And the IC50 [3]?
**A.** 0.2 nM

**Q.** What about the TGI (BaF3 [4]) of the same compound?
**A.** Active

**Q.** What about the Survival [5] of the same compound?
**A.** 31.9 days

**Q.** And the half-life at 1 µM [6]?
**A.** 0.933 h

**Q.** What about the TGI (BaF3 [7]) of the same compound?
**A.** Active

**Q.** What about the IC50 (K562 [8]) of the same compound?
**A.** 4.5 nM

**Q.** And the Activity (K562 [9])?
**A.** inactive

**Q.** What about the IC50 [10] of the same compound?
**A.** 0.35 nM

**Q.** What about the Activity (Mus musculus) of the same compound?
**A.** Non-toxic

**Q.** And the MRT [11]?
**A.** 17.9 h

**Q.** What about the TGI (BaF3 [12]) of the same compound?
**A.** Dose-dependent effect

**Q.** And the AUC(0-t) [13]?
**A.** 2740 ng·h/mL

**Q.** And the Activity (BaF3 [14])?
**A.** Active

**Q.** And the IC50 [15]?
**A.** 2.7 nM

**Q.** And the Survival [16]?
**A.** 24.6 days

**Q.** And the Activity [17]?
**A.** inactive

**Q.** What about the Activity [18] of the same compound?
**A.** inactive

**Q.** What about the IC50 (Cytochrome P450 2C9) of the same compound?
**A.** 110 nM

**Q.** And the inhibition in vivo at 1 mg/kg (K562 [19])?
**A.** 68.3%

**Q.** What about the Survival [20] of the same compound?
**A.** 23.7 days

**Q.** And the Activity (K562 [21])?
**A.** Active

**Q.** And the Activity (BaF3 [22])?
**A.** Dose-dependent effect

**Q.** And the Activity [23]?
**A.** inactive

**Q.** What about the AUC(0-t) [24] of the same compound?
**A.** 6700 ng·h/mL

**Q.** And the IC50 [25]?
**A.** 0.15 nM

**Q.** What about the IC50 (cells) of the same compound?
**A.** 6 nM
